Screens (PubChem)
DAX1 inh-1: DAX1 (NR0B1) inhibitors on StAR promoter, primary screen, cell-based, luminescence, SF-1 (NR5A1), full-length DAX-1. 370,000 compounds, 1.1% hits. HEK293T StAR-luciferase reporter, SF-1/DAX-1 repression relief. inhibition, % at 6.8 µM;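 active = inhibition above the mean over all tested compounds plus 3 SD, cut at about 3.6% in these data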;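 also: 0% = DAX-1 cells with DMSO and 100% = cells lacking DAX-1 with DMSO; higher inhibition means more luminescence from relief of DAX-1 repression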
NR2E3 ag-1: NR2E3 agonists in two-hybrid cells, primary screen, cell-based, luminescence, CHO-S, Gal4-NCOR/VP16-NR2E3; AID 602229, 2012; Photoreceptor-specific nuclear receptor (Homo sapiens), Q9Y5X4; 360,000 compounds, 0.35% hits; inhibition of corepressor binding, % at 3.98 µM; luciferase;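 active = inhibition above the mean of all tested compounds plus 3 SD, cut at about 70% in these data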;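 also: 0% = DMSO with NR2E3 transfected cells and 100% = cells lacking NR2E3 construct; higher means lower luciferase signal from less NR2E3 corepressor binding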
GASC-1 inh: inhibitors of GASC-1 histone demethylase, primary screen, biochemical, fluorescence, DELFIA europium; inhibition, % at 2.35 µM; 330,000 compounds, 0.069% hits; AID 2099, 2009; GST-JMJD2C(1-420) H3K9me3 demethylation;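 active = more than half of a compound's replicate wells show inhibition beyond 50%, single wells judged on their own value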;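 also: signal counts dimethyl H3K9 product captured on neutravidin plate; 0% = median of DMSO wells and 100% = 0.3 times that DMSO median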
Target sequence (Q9H3R0 1-420 limits assumed): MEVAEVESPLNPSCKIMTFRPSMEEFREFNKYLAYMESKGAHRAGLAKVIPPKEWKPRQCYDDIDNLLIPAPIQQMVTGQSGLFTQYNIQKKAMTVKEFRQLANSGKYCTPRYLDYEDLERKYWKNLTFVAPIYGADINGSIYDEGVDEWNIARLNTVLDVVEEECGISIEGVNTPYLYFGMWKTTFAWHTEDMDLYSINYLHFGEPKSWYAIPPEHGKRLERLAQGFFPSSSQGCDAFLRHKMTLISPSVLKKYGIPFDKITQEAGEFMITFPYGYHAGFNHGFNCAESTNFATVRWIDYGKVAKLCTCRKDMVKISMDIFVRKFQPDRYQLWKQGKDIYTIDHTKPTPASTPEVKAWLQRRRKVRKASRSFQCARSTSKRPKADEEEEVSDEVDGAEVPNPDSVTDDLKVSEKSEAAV
NR2E3 ag-2: inhibitors of NR2E3-RetCOR corepressor binding, primary screen, NR2E3 agonist project, biochemical, TR-FRET, GST-NR2E3, biotin-RetCOR; Photoreceptor-specific nuclear receptor (Homo sapiens), Q9Y5X4; 1536-well; inhibition of corepressor binding, % at 4.78 µM; 320,000 compounds, 0.12% hits;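 active = percent inhibition above the cutoff of mean plus 3 SD of all tested compounds, set per screening campaign, cut at about 20% in these data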;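 also: 0% = DMSO wells and 100% = biotin wells as full block of FRET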
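Test system – NR2E3–RetCOR corepressor complex · Quantity – NR2E3 fusion 1.35 nM · Buffer or medium – Tris pH 7.5 · Incubation – Compound–protein incubation for 5 h at 4 °C · Technique – TR-FRET, Eu(K)-anti-GST donor, streptavidin-D2 acceptor, ex 340, em 617/671 nm · Evaluation – percent inhibition of 671/617 nm emission ratio versus biotin and DMSO controls · Plate – 1536-well format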
DAX1 inh-2: DAX1 (NR0B1) inhibitors, primary screen, cell-based, HEK293, Gal4-DAX1, luciferase luminescence; Nuclear receptor subfamily 0 group B member 1 (Homo sapiens), P51843; HEK293 Gal4-DAX1 luciferase reporter; inhibition, % at 6.75 µM; 340,000 compounds, 0.99% hits; AID 504766, 2011;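 active = inhibition above the mean over all tested compounds plus 3 SD, cut at about 4.2% in these data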;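 also: 0% = DAX1-transfected cells with DMSO and 100% = empty-vector control cells with DMSO; inhibition shows as a rise in luminescence from relieved DAX1 repression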
Target sequence (P51843 207-470 limits assumed): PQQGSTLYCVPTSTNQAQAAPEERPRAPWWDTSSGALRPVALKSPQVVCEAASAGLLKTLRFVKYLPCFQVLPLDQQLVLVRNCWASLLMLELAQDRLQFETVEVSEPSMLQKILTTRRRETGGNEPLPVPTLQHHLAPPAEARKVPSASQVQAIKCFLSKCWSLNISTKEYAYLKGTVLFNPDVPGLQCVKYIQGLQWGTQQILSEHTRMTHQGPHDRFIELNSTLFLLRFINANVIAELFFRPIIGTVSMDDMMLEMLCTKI
SMARCA2 activ: SMARCA2 (BRM) function activators, primary screen, cell-based, luminescence, high throughput; MG213 cells, MMTV-luciferase reporter, dexamethasone, overnight; activation, % at 9.1 µM; 370,000 compounds, 1% hits; AID 652017, 2013; in the data active = activation above about 7.8%;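 also: 0% = vehicle wells and 100% = reference activator wells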
DAX1 inh confirm: DAX1 (NR0B1) inhibitors relieving SF-1 repression, confirmation, cell-based, luminescence, HEK293T, full-length DAX-1, SF-1 activated StAR promoter; 2,400 compounds, 87% hits; shares compounds with DAX1 inh-1; AID 652134, 2013; HEK293T StAR-promoter luciferase reporter, SF-1/DAX-1 repression; inhibition, % at 6.8 µM;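 active = inhibition above the average of every tested compound plus 3 SD, cut at about 3.8% in these data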;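 also: 0% = DAX-1 cells with DMSO and 100% = no DAX-1 control cells with DMSO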
SF1 mutant ctr: StAR reporter signal changes without DAX1, counter-screen for DAX1 inhibitor project, cell-based, luminescence, AF-2 mutant SF-1, transactivation. shares compounds with DAX1 inh-1. HEK293 StAR-luciferase, SF-1 AF2 mutant. inhibition, % at 6.8 µM. 2,400 compounds, 78% hits. AID 652136, 2013;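 active = inhibition above the mean of all tested compounds plus 3 SD, cut at about 3% in these data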;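 also: 0% = DAX-1 transfected cells with DMSO and 100% = cells without DAX-1 with DMSO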
An asterisk follows results filed as active; . = not tested or not shown. Shown are actives, neighbours in structure and some others; about 3.2% of the full set was active somewhere.

SMILES | DAX1 inh-1 | NR2E3 ag-1 | GASC-1 inh | NR2E3 ag-2 | DAX1 inh-2 | SMARCA2 activ | DAX1 inh confirm | SF1 mutant ctr
Cc1ccc(-n2nc3c(c2NC(=O)CC(C)C)CS(=O)C3)cc1 (stereo not given) | 1 | 8 | -6 | -2 | 1 | -1 | . | .
C=CCn1c(COc2ccccc2)nnc1SCC(=O)c1ccc(-c2ccccc2)cc1 | -1 | . | . | . | . | -4 | . | .
COC(=O)[C@]12C[C@H](CC(=O)N3CCN(C(=O)c4ccco4)CC3)C(=O)N(Cc3ccc(Cl)cc3Cl)C1=C[C@H](C(C)C)O[C@@H]2C1CC1 | -1 | . | . | . | . | -2 | . | .
COC(=O)[C@]12C[C@H](CC(=O)NCC3CCCCC3)C(=O)N(CCC3=CCCCC3)C1=C[C@H](C(C)C)O[C@@H]2C1CC1 | 1 | . | . | . | . | 0 | . | .
O=C(c1ccccc1)c1ccc(N2CCOCC2)cc1 | 6.6* | -73 | . | . | 1 | 0 | 7.1* | 4.6*
CC1=C(C)CC(C(=O)NCc2ccc3c(c2)OCO3)C(C(=O)O)C1 (stereo not given) | 0 | -3 | 4 | 4 | 0 | 2 | . | .
O=C1NC[C@H](Cc2ccccc2)N(CC2CCN(CCCC3CCCC3)CC2)C1=O | 5.5* | -18 | . | . | 0 | 4 | 1 | 1
CC(=O)c1cccc(Nc2ccc(Br)cc2)c1 | 9.7* | -103 | . | . | . | 6 | 12* | 6.3*
Cc1ccc2nc(N(CCCN(C)C)C(=O)c3ccc4ncsc4c3)sc2c1 | 6.4* | -142 | 2 | 2 | 0 | 3 | 11* | 7.8*
Cc1cccc(CCNC(=O)Cn2nc(-c3ccccc3)ccc2=O)c1 | -1 | . | . | . | . | -1 | . | .
Cn1nnnc1Sc1ncnc2scc(-c3ccc(F)cc3)c12 | -2 | 37 | -21 | 1 | -4 | -3 | . | .
Cc1cc(C)cc(NC(=O)C(=O)NCCCN2CCCC2=O)c1 | 7.1* | -76 | 4 | -2 | 2 | 4 | 5.1* | 5.3*
C=CCn1c(SCc2cccc(C(F)(F)F)c2)nnc1-c1ccc(OC)cc1 | -1 | . | . | . | . | -6 | . | .
Cc1cc(C(=O)COC(=O)c2cccnc2Cl)c(C)n1C | 11* | -138 | 16 | . | -1 | 0 | 17* | 8.6*
Cc1ccc(-c2c(C)sc(=NC(=O)c3ccco3)n2C)cc1 | 5.2* | -142 | 3 | 5 | 1 | 2 | 6.8* | 3.0*
O=C(C1CCN(S(=O)(=O)c2ccc3[nH]c(=O)oc3c2)CC1)N1CCCN(Cc2ccccc2)CC1 | 0 | . | . | . | . | -2 | . | .
O=C(Cc1ccc([N+](=O)[O-])cc1)NCC1CCCO1 (stereo not given) | 0 | -9 | -2 | 3 | -1 | 1 | . | .
C[C@H](O)[C@@H]1C(=O)N2CCc3c([nH]c4ccccc34)[C@@H]2C[C@@H]1N(C)Cc1ccc(Cl)cc1 | 6.2* | -36 | . | . | 0 | 0 | 1 | 0
COC(=O)[C@]12CCCCC=C1N(Cc1ccc(OC)cc1)C(=O)[C@@H]2CC(=O)NCc1cccs1 | 0 | . | . | . | . | -2 | . | .
C#CCN1CC(N(C)CCOC(=O)c2ccc([N+](=O)[O-])cc2)CS1(=O)=O (stereo not given) | 0 | . | . | . | . | -4 | . | .
O=C(Nc1cc(Cl)ccc1F)C1CCCN1S(=O)(=O)c1cccc2cccnc12 (stereo not given) | -2 | . | . | . | . | -3 | . | .
Cc1noc(C)c1C(=O)Nc1nc2ccc(Cl)cc2s1 | 5.5* | -136 | -6 | -6 | 1 | 0 | 2 | 3
CCCCCCCCN1C(=O)[C@@H](CC(=O)NCc2ccccc2)C[C@@]2(C(=O)OC)C1=C[C@H](C(C)C)O[C@@H]2C1CC1 | 0 | . | . | . | . | -1 | . | .
O=C(O)C(=O)/C(=C\c1ccc(Cl)cc1)c1ccc2ccccc2n1 | 7.8* | -58 | 3 | -2 | 2 | 3 | 9.1* | 4.6*
CCOC(=O)c1c(N)sc(C(=O)Nc2ccccc2F)c1C | 9.3* | -138 | 7 | 3 | 4.4* | 6 | 14* | 7.1*
SMILES | DAX1 inh-1 | NR2E3 ag-1 | GASC-1 inh | NR2E3 ag-2 | DAX1 inh-2 | SMARCA2 activ | DAX1 inh confirm | SF1 mutant ctr
Cc1cc(C(=O)COC(=O)Cc2c(F)cccc2Cl)c(C)n1C | 5.0* | -32 | . | . | 2 | 5 | 5.8* | 3.2*
Cc1cccc(C)c1N1C(=O)c2ccccc2NC(=O)C1C(=O)NCCc1ccccc1F (stereo not given) | 4.7* | . | . | . | . | -1 | 2 | 0
CC(=O)c1nc2ccccc2n1CCc1ccccc1 | 0 | -28 | 7 | 0 | 2 | 2 | . | .
Cc1cc(NC(=O)c2sc3ccccc3c2O)no1 | 6.5* | -132 | 6 | . | 1 | 6 | 8.1* | 6.2*
Cc1ccc(C(=O)Nc2nc(-c3ccccn3)cs2)o1 | -1 | -18 | -3 | 2 | 2 | -2 | . | .
C(=Cc1c[nH]c2ccccc12)c1ccc2ccccc2n1 | 8.1* | -126 | . | . | -2 | 1 | 8.0* | 1
COc1ccc(-n2ncc3c(NCC(C)C)ncnc32)cc1 | 5.0* | -128 | 1 | 0 | 0 | 5 | 13* | 4.1*
Cc1cc(C(=O)Nc2ccc(F)cc2)n(-c2ccccc2)n1 | -1 | . | . | . | . | -2 | . | .
COc1cc(C)ccc1OCc1cc(C(=O)N2CCCCCCC2)no1 | 4.6* | -69 | 2 | -2 | 1 | 2 | 5.4* | 3.5*
O=C(CSc1nnc(-c2cccs2)o1)c1ccc2c(c1)OCO2 | 0 | . | . | . | . | -4 | . | .
O=C(/C=C/Nc1ccc(Br)cc1F)c1ccco1 | 6.0* | -182 | 24 | 0 | -2 | 2 | 7.7* | 0
CN(CCOC(=O)CC1C=CCC1)C1CN(Cc2cn(Cc3ccccc3Cl)nn2)S(=O)(=O)C1 (stereo not given) | 0 | . | . | . | . | -2 | . | .
N/C(=N\OC(=O)c1cccc(Br)c1)c1ccccn1 | 8.9* | -123 | 3 | 1 | -3 | 1 | 17* | 11*
COC(=O)c1cn(NC(=O)C2CCC(C)CC2)c(=O)c2ccccc12 (stereo not given) | 0 | -19 | 1 | -3 | 1 | -2 | . | .
